Laboratory results: ChEMBL document CHEMBL5335820, “Novel quinolinepiperazinyl-aryltetrazoles targeting the blood stage of Plasmodium falciparum” (RSC Med Chem, 2024)

Experiments:
[1] = Cytotoxicity against human Huh-7 cells assessed as reduction in cell viability incubated for 24 hrs by MTT assay; type: toxicity, cell-based
[2] = Selectivity index, ratio of CC50 for human Huh-7 cells to IC50 for antiplasmodial activity against chloroquine resistant Plasmodium falciparum INDO infected in human erythrocytes; type: toxicity, cell-based; conditions: read-out: Ratio CC50/IC50
Summary of the method: (§1)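 Selectivity index = CC50 / PfINDO IC50. CC50 came from MTT assays: 10^4 HEK293 or HUH7 cells per well, seeded overnight and exposed to 0–100 μM for 24 h, then MTT for 4 h at 37 °C with formazan dissolved in DMSO and read at A570. Controls were 0.8% DMSO (full growth) and 10% DMSO (zero growth).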

Plasmodium falciparum [3] = assay: Antiplasmodial activity against chloroquine sensitive Plasmodium falciparum 3D7 infected in human erythrocytes assessed as inhibition of parasite growth incubated for 72 hrs by SYBR green I staining based fluorescence plate reader analysis; type: functional, organism-based; conditions: 3D7, Erythrocyte
Summary of the method: (§2)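 Pf3D7 or PfINDO was cultured in O+ human erythrocytes at 37 °C under 5% O2/5% CO2/90% N2 and ring-synchronised with 5% sorbitol. Cultures were exposed to 0–100 μM in triplicate for 72 h, with final DMSO 0.4%. After SYBR Green I lysis buffer (1 h, dark, 37 °C), fluorescence was read at 485/530 nm. Chloroquine-well counts were subtracted as background, and IC50 was obtained by non-linear regression.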

[4] = Cytotoxicity against human HEK293 cells assessed as reduction in cell viability incubated for 24 hrs by MTT assay; type: toxicity, cell-based
[5] = Resistance index, ratio of IC50 of chloroquine resistant Plasmodium falciparum INDO to chloroquine sensitive Plasmodium falciparum 3D7; type: functional
Summary of the method: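 Resistance index = IC50 against PfINDO / IC50 against Pf3D7. Both IC50s came from 72 h SYBR Green I assays.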

Plasmodium falciparum [6] = assay: Antiplasmodial activity against chloroquine sensitive Plasmodium falciparum 3D7 infected in human erythrocytes assessed as inhibition of parasite growth at 100 uM incubated for 72 hrs by SYBR green I staining based fluorescence plate reader analysis relative to control; type: functional; conditions: 3D7, Erythrocyte
Summary of the method: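 Pf3D7 grown in O+ human erythrocytes at 4% haematocrit, Albumax (0.05%)-RPMI, 37 °C, 5% O2/5% CO2/90% N2, sorbitol-synchronised at ring stage. Single-point screen at 100 μM, final DMSO 0.4%, triplicate wells, 72 h. Read-out by SYBR Green I lysis buffer (Tris pH 7.5, EDTA, saponin, Triton X-100), 1 h dark at 37 °C, ex 485/em 530 nm. Growth expressed relative to untreated culture.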

Plasmodium falciparum [7] = assay: Antiplasmodial activity against chloroquine resistant Plasmodium falciparum INDO infected in human erythrocytes assessed as inhibition of parasite growth at 100 uM incubated for 72 hrs by SYBR green I staining based fluorescence plate reader analysis relative to control; type: functional; conditions: Erythrocyte
Summary of the method: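 Single-concentration screen at 100 μM against PfINDO, triplicate wells, 72 h. Final DMSO was 0.4%. Growth was read by SYBR Green I lysis (excitation 485, emission 530 nm) and expressed relative to untreated culture, taken as 100% growth.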

Plasmodium falciparum [8] = assay: Antiplasmodial activity against chloroquine resistant Plasmodium falciparum INDO infected in human erythrocytes assessed as inhibition of parasite growth incubated for 72 hrs by SYBR green I staining based fluorescence plate reader analysis; type: functional, organism-based; conditions: Erythrocyte; summary of the method: as §2
[9] = Selectivity index, ratio of CC50 for human HEK293 cells to IC50 of chloroquine resistant Plasmodium falciparum INDO infected in human erythrocytes; type: toxicity, cell-based; conditions: read-out: Ratio CC50/IC50; summary of the method: as §1
Plasmodium falciparum [10] = assay: Antimalarial activity against chloroquine resistant trophozoites-stage Plasmodium falciparum INDO infected in human erythrocytes assessed as inhibition of parasite growth incubated for 12 hrs; type: functional, organism-based; conditions: Erythrocyte
Summary of the method: (§3)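 PfINDO cultures were staged at 0–6 h (rings), 18–22 h (trophozoites), 30–34 h (early schizonts) and 40–44 h (late schizonts) post-invasion. Each was exposed to varying concentrations for 12 h, washed free of compound by centrifugation, and grown 48 h in drug-free medium. IC50 came from growth curves, with untreated culture as 100% and chloroquine-treated culture as 0% growth.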

Plasmodium falciparum [11] = assay: Antimalarial activity against chloroquine resistant late schizont Plasmodium falciparum INDO infected in human erythrocytes assessed as inhibition of parasite growth incubated for 12 hrs; type: functional, organism-based; conditions: Erythrocyte; summary of the method: as §3
Plasmodium falciparum [12] = assay: Antiplasmodial activity against chloroquine resistant ring-stage Plasmodium falciparum INDO infected in human erythrocytes assessed as inhibition of parasite growth incubated for 12 hrs; type: functional, organism-based; conditions: Erythrocyte; summary of the method: as §3
Plasmodium falciparum [13] = assay: Antimalarial activity against chloroquine resistant early schizont Plasmodium falciparum INDO infected in human erythrocytes assessed as inhibition of parasite growth incubated for 12 hrs; type: functional, organism-based; conditions: Erythrocyte; summary of the method: as §3
Plasmodium berghei = assay: Antimalarial activity against Plasmodium berghei ANKA infected in mouse model of malaria assessed as reduction in parasite infection by measuring median survival at 100 mg/kg, po; type: functional

SMILES	CC50 at 24 h [1] [µM]	selectivity ratio [2]	IC50 (Plasmodium falciparum [3]) [µM]	CC50 at 24 h [4] [µM]	Ratio IC50 [5]	inhibition at 100 µM (Plasmodium falciparum [6]) [%]	inhibition at 100 µM (Plasmodium falciparum [7]) [%]	IC50 (Plasmodium falciparum [8]) [µM]	selectivity ratio [9]	IC50 (Plasmodium falciparum [10]) [µM]	IC50 (Plasmodium falciparum [11]) [µM]	IC50 (Plasmodium falciparum [12]) [µM]	IC50 (Plasmodium falciparum [13]) [µM]	Survival (Plasmodium berghei) [days]
COc1cccc(-c2nnn(CCCN3CCN(c4ccnc5cc(Cl)ccc45)CC3)n2)c1	> 400	> 52.2	9.9	342	0.77	> 50	> 50	7.66	44.6	–	–	–	–	–
O=C(Cn1nnc(-c2ccc([N+](=O)[O-])cc2)n1)N1CCN(c2ccnc3cc(Cl)ccc23)CC1	> 400	> 179	1.65	> 400	1.36	> 50	> 50	2.24	179	4.72	6.29	10.3	5.46	–
CC(C)c1ccc(-c2nnn(CCCN3CCN(c4ccnc5cc(Cl)ccc45)CC3)n2)cc1	> 400	> 47.8	3.12	> 400	2.69	> 50	> 50	8.37	47.8	–	–	–	–	–
Cc1ccc(-c2nnn(CCCN3CCN(c4ccnc5cc(Cl)ccc45)CC3)n2)cc1	310	48.8	8	> 400	0.79	> 50	> 50	6.35	63	–	–	–	–	–
O=C(Cn1nnc(-c2ccc(Br)cc2)n1)N1CCN(c2ccnc3cc(Cl)ccc23)CC1	> 400	> 35.6	17.5	> 400	0.64	> 50	> 50	11.2	35.6	–	–	–	–	–
Clc1cccc(-c2nnn(CCCN3CCN(c4ccnc5cc(Cl)ccc45)CC3)n2)c1	> 400	> 20.1	10.7	> 400	1.87	> 50	> 50	19.9	20.1	–	–	–	–	–
O=C(Cn1nnc(-c2cccc(Cl)c2)n1)N1CCN(c2ccnc3cc(Cl)ccc23)CC1	> 400	> 67.7	12.6	> 400	0.47	> 50	> 50	5.91	67.7	5.39	24.8	19.6	15.9	–
CCN(CC)CCCC(C)Nc1ccnc2cc(Cl)ccc12 (configuration not stated) [CHLOROQUINE]	–	–	–	–	–	–	–	–	–	–	–	–	–	28
Fc1cccc(-c2nnn(CCCN3CCN(c4ccnc5cc(Cl)ccc45)CC3)n2)c1	> 400	> 28.1	22.9	> 400	0.62	> 50	> 50	14.2	28.1	–	–	–	–	–
O=[N+]([O-])c1cccc(-c2nnn(CCCN3CCN(c4ccnc5cc(Cl)ccc45)CC3)n2)c1	72	4.45	9.17	> 400	1.76	> 50	> 50	16.2	24.7	–	–	–	–	–
Fc1ccc(-c2nnn(CCCN3CCN(c4ccnc5cc(Cl)ccc45)CC3)n2)cc1	> 400	> 99	2.07	> 400	1.96	> 50	> 50	4.04	99	2.8	1.85	1.72	1.68	–
O=C(Cn1nnc(-c2cccc(Br)c2)n1)N1CCN(c2ccnc3cc(Cl)ccc23)CC1	> 400	> 44.5	10.5	> 400	0.86	> 50	> 50	8.99	44.5	–	–	–	–	–
Clc1ccc2c(N3CCN(CCCn4nnc(-c5cccc(Br)c5)n4)CC3)ccnc2c1	> 400	> 56.8	3.84	> 400	1.83	> 50	> 50	7.05	56.8	7.31	4.62	8.67	8.24	–
Clc1ccc(-c2nnn(CCCN3CCN(c4ccnc5cc(Cl)ccc45)CC3)n2)cc1	> 400	> 139	1.11	> 400	2.58	> 50	> 50	2.87	139	12.2	7.64	4.07	3.93	–
CC(C)c1ccc(-c2nnn(CC(=O)N3CCN(c4ccnc5cc(Cl)ccc45)CC3)n2)cc1	> 400	> 60.1	15.9	> 400	0.42	> 50	> 50	6.66	60.1	24.9	26.7	18.5	21.5	–
O=C(Cn1nnc(-c2ccc(Cl)cc2)n1)N1CCN(c2ccnc3cc(Cl)ccc23)CC1	> 400	> 28.7	32.1	> 400	0.43	> 50	> 50	14	28.7	–	–	–	–	–
O=C(Cn1nnc(-c2ccc(F)cc2)n1)N1CCN(c2ccnc3cc(Cl)ccc23)CC1	24.2	1.95	15.6	> 400	0.8	> 50	> 50	12.4	32.2	–	–	–	–	–
O=C(Cn1nnc(-c2cccc(F)c2)n1)N1CCN(c2ccnc3cc(Cl)ccc23)CC1	> 400	> 47.3	8.14	> 400	1.04	> 50	> 50	8.46	47.3	–	–	–	–	–
COc1ccc(-c2nnn(CCCN3CCN(c4ccnc5cc(Cl)ccc45)CC3)n2)cc1OC	129	21.7	4.84	> 400	1.23	> 50	> 50	5.97	67	–	–	–	–	–
